Measured values gathered from unrelated publications.
Each line is one published result; the experiments were not run side by side.
Effect on: cell growth or viability

Compound	cell line	assay	conditions	endpoint	result
N.N.[Cl][Pt][Cl]	JVM-3	ATP luminescence	10 µM, 72 h	inhibition	100%
COC(=O)c1cc(C(C)=NNc2nc(-c3ccc(S(=O)(=O)F)cc3)cs2)ccc1O	T47D	MTT	96 h	IC50	26300 nM
O=C1c2ccccc2-c2c3c(cc4ccnc1c24)OCO3	T47D	MTT	75 h	IC50	15900 nM
N#C[Se]Cc1cc(=O)oc2cc(O)ccc12	T47D	SRB		GI50	35000 nM
O=[N+]([O-])c1ccc(NCCCCCCN=C=S)c2nonc12	T47D	MTT	24 h	IC50	1200 nM
Cc1ncsc1-c1ccc([C@H](C)NC(=O)[C@@H]2C[C@@H](O)CN2C(=O)[C@@H](c2cc(N3CCC(CN4CCC(OC5CC(Oc6cc(N7C8CCC7CN(c7cc(-c9ccccc9O)nnc7N)C8)ccn6)C5)CC4)CC3)no2)C(C)C)cc1 (stereo partly shown)	LNCaP	ATP luminescence	7 days	IC50	3.2 nM
C[S+]([O-])CCCCN=C=S (stereo not shown)	T47D	MTT	24 h	IC50	30400 nM
Cc1cc(=O)oc2cc(OCCCC[Se]C#N)ccc12	MIA PaCa-2	SRB		GI50	2600 nM
CC[C@@]1(O)C(=O)OCc2c1cc1n(c2=O)Cc2cc3ccccc3nc2-1	MIA PaCa-2	SRB	48 h	IC50	151 nM
CC(=O)c1c(C)c2cnc(Nc3ccc(C4CCN(CCS(C)(=O)=O)CC4)cn3)nc2n(C2CCCC2)c1=O	T47D	ATP luminescence	72 h	IC50	177 nM
